Reference: ChEMBL document CHEMBL4477190, “Marine-Derived Secondary Metabolite, Griseusrazin A, Suppresses Inflammation through Heme Oxygenase-1 Induction in Activated RAW264.7 Macrophages” (J Nat Prod, 2016)
Calls of active or inactive are those of the source. The calls are words filed in the database; no cut-off is given here.

Key:
[1] = test system: RAW264.7; test: Antiinflammatory activity in LPS-stimulated mouse RAW264.7 cells assessed as reduction in TNF-alpha production at 20 and 40 uM pre-treated for 6 hrs prior to LPS-challenge measured after 24 hrs iin presence of HO-1 competitive inhibitor SnPP; type: functional, cell-based
In short: (§1)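 RAW264.7 cells pretreated 6 h with compound (40 μM), with or without SnPP (50 μM), then stimulated 24 h with LPS (500 ng/mL). Nitrite in conditioned medium measured. PGE2, TNF-α, IL-1β and IL-6 measured by commercial kit (R&D Systems). iNOS and COX-2 read by Western blot. Mean ± SD of three experiments; one-way ANOVA with Newman−Keuls test.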

[2] = test system: RAW264.7; test: Antiinflammatory activity in LPS-stimulated mouse RAW264.7 cells assessed as reduction in nitrite production at 5 to 40 uM pre-treated for 6 hrs prior to LPS-challenge measured after 24 hrs in presence of HO-1 competitive inhibitor SnPP by Griess reaction
[3] = test system: RAW264.7; test: Antiinflammatory activity in LPS-stimulated mouse RAW264.7 cells assessed as reduction in PGE2 production at 5 to 40 uM pre-treated for 6 hrs prior to LPS-challenge measured after 24 hrs; type: functional, cell-based
In short: (§2)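 RAW264.7 macrophages pretreated 6 h with compound, then stimulated 24 h with LPS (500 ng/mL). Nitrite in conditioned medium measured. PGE2 measured by commercial kit. iNOS and COX-2 read by Western blot in RIPA lysates (25 mM Tris-HCl pH 7.6, 150 mM NaCl, 1% NP-40, 1% deoxycholate, 0.1% SDS). Mean ± SD of three experiments.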

[4] = target: T1, Nuclear factor erythroid 2-related factor 2 (Mus musculus) (UniProt Q60795); test: Increase in nuclear Nrf2 translocation in LPS-stimulated mouse RAW264.7 cells assessed as nuclear Nrf2 level at 20 and 40 uM measured up to 120 mins by Western blot analysis; type: cell-based
T1 sequence (whole entry): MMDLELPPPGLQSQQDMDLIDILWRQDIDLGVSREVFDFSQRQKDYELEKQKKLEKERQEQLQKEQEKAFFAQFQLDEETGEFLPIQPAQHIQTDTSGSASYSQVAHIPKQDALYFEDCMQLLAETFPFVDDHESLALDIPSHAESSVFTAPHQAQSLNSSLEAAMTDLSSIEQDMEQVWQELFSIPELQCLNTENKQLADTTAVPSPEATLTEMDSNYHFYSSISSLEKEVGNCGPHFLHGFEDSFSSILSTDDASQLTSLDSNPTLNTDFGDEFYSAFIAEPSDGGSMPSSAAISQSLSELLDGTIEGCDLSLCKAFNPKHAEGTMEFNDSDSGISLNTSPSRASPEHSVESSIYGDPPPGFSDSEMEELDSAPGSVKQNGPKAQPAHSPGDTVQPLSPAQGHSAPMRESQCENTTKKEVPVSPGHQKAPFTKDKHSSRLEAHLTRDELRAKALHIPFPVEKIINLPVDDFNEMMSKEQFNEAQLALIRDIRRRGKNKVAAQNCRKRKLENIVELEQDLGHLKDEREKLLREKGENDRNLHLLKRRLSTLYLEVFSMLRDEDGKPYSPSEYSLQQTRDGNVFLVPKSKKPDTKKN
In short: (§3)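 Cells exposed to compound at 40 μM for 0–120 min in 20 min steps. Nuclei separated from cytosol with PER-Mammalian Protein Extraction buffer plus protease inhibitor cocktail and 1 mM PMSF. Nuclear and cytoplasmic Nrf2 read by Western blot. Representative blots from three independent experiments.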

[5] = test system: RAW264.7; test: Antiinflammatory activity in LPS-stimulated mouse RAW264.7 cells assessed as reduction in IL6 production at 20 and 40 uM pre-treated for 6 hrs prior to LPS-challenge measured after 24 hrs in presence of HO-1 competitive inhibitor SnPP; type: functional, cell-based; in short: as §1
[6] = test system: RAW264.7; test: Reduction in iNOS expression in LPS-stimulated mouse RAW264.7 cells at 5 to 40 uM pre-treated for 6 hrs prior to LPS-challenge measured after 24 hrs by western blot analysis in presence of HO-1 competitive inhibitor SnPP by western blot analysis; type: functional, cell-based; in short: as §1
[7] = test system: RAW264.7; test: Reduction in IL-1beta mRNA expression in LPS-stimulated mouse RAW264.7 cells at 20 and 40 uM pre-treated for 6 hrs prior to LPS-challenge measured after 24 hrs by real-time PCR analysis; type: functional, cell-based
In short: (§4)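 RAW264.7 macrophages pretreated 6 h with compound, then given LPS (500 ng/mL) for 24 h. TNF-α, IL-1β and IL-6 protein measured by commercial kit (R&D Systems). mRNA levels measured by real-time PCR. Mean ± SD of three experiments; one-way ANOVA with Newman−Keuls test.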

[8] = test system: RAW264.7; test: Reduction in TNF-alpha mRNA expression in LPS-stimulated mouse RAW264.7 cells at 20 and 40 uM pre-treated for 6 hrs prior to LPS-challenge measured after 24 hrs by real-time PCR analysis; type: functional, cell-based; in short: as §4
[9] = test system: RAW264.7; test: Reduction in IL6 mRNA expression in LPS-stimulated mouse RAW264.7 cells at 20 and 40 uM pre-treated for 6 hrs prior to LPS-challenge measured after 24 hrs by real-time PCR analysis; type: functional, cell-based; in short: as §4
[10] = target: Transcription factor p65 (Mus musculus) (UniProt Q04207); test: Inhibition of LPS-stimulated NF-kappaB p65 nuclear translocation in mouse RAW264.7 cells at 20 and 40 uM pre-treated for 6 hrs prior to LPS-challenge measured after 30 mins by western blot analysis; type: cell-based
Sequence of Transcription factor p65 (Mus musculus) (Q04207 whole entry): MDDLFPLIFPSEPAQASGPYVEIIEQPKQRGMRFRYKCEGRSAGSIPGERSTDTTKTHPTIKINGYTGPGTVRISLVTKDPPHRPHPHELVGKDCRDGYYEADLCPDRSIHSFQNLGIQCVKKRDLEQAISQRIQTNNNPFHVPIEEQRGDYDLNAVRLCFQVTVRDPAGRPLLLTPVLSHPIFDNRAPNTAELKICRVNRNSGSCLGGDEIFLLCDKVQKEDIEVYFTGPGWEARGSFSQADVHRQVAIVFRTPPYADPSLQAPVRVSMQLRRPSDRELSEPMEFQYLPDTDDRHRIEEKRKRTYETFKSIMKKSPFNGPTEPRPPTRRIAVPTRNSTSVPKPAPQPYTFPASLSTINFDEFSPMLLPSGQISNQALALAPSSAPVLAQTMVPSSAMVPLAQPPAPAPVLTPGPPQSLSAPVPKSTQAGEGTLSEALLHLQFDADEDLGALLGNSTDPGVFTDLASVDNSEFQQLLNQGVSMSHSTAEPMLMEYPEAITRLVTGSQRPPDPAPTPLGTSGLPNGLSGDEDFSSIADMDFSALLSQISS
In short: (§5)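 Cells pretreated 6 h with compound, then stimulated 30 min with LPS (500 ng/mL). Nuclear fractions probed by Western blot for p50 and p65. NF-κB DNA binding in nuclear extracts measured by TransAM ELISA kit. Mean ± SD of three experiments.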

[11] = target: T1, Nuclear factor erythroid 2-related factor 2 (Mus musculus); test: Activation of Nrf2 in LPS-stimulated mouse RAW264.7 cells assessed as induction of HO-1 protein expression at 5 to 40 uM pre-treated for 6 hrs prior to LPS-challenge measured after 12 hrs by western blot analysis; type: cell-based
In short: (§6)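 RAW264.7 macrophages incubated 12 h with compound (5−40 μM). HO-1 mRNA measured, and HO-1 protein by Western blot. Mean ± SD of three experiments; representative blots from three independent experiments.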

[12] = test system: RAW264.7; test: Reduction in IL-1beta production in LPS-stimulated mouse RAW264.7 cells at 20 and 40 uM pre-treated for 6 hrs prior to LPS-challenge measured after 24 hrs; type: functional, cell-based; in short: as §4
[13] = test system: RAW264.7; test: Reduction in IL6 production in LPS-stimulated mouse RAW264.7 cells at 20 and 40 uM pre-treated for 6 hrs prior to LPS-challenge measured after 24 hrs; type: functional, cell-based; in short: as §4
[14] = target: T1, Nuclear factor erythroid 2-related factor 2 (Mus musculus); test: Increase in nuclear Nrf2 translocation in LPS-stimulated mouse RAW264.7 cells assessed as cytosolic Nrf2 level at 20 and 40 uM measured up to 120 mins by Western blot analysis; type: cell-based; in short: as §3
[15] = test system: RAW264.7; test: Inhibition of LPS-stimulated NF-kappaB p50 nuclear translocation in mouse RAW264.7 cells at 20 and 40 uM pre-treated for 6 hrs prior to LPS-challenge measured after 30 mins by western blot analysis; type: cell-based; in short: as §5
[16] = test system: RAW264.7; test: Antiinflammatory activity in LPS-stimulated mouse RAW264.7 cells assessed as reduction in nitrite production at 5 to 40 uM pre-treated for 6 hrs prior to LPS-challenge measured after 24 hrs by Griess reaction; type: functional, cell-based; in short: as §2
[17] = test system: RAW264.7; test: Reduction in COX2 expression in LPS-stimulated mouse RAW264.7 cells at 5 to 40 uM pre-treated for 6 hrs prior to LPS-challenge measured after 24 hrs by western blot analysis in presence of HO-1 competitive inhibitor SnPP by western blot analysis; type: functional, cell-based; in short: as §1
[18] = test system: RAW264.7; test: Antiinflammatory activity in LPS-stimulated mouse RAW264.7 cells assessed as reduction in PGE2 production at 5 to 40 uM pre-treated for 6 hrs prior to LPS-challenge measured after 24 hrs in presence of HO-1 competitive inhibitor SnPP
[19] = test system: RAW264.7; test: Reduction in iNOS expression in LPS-stimulated mouse RAW264.7 cells at 5 to 40 uM pre-treated for 6 hrs prior to LPS-challenge measured after 24 hrs by western blot analysis; type: functional, cell-based; in short: as §2
[20] = test system: RAW264.7; test: Antiinflammatory activity in LPS-stimulated mouse RAW264.7 cells assessed as reduction in IL-1beta production at 20 and 40 uM pre-treated for 6 hrs prior to LPS-challenge measured after 24 hrs in presence of competitive inhibitor of HO-1 SnPP; type: functional, cell-based; in short: as §1
[21] = test system: RAW264.7; test: Reduction in COX2 expression in LPS-stimulated mouse RAW264.7 cells at 5 to 40 uM pre-treated for 6 hrs prior to LPS-challenge measured after 24 hrs by western blot analysis; type: functional, cell-based; in short: as §2
[22] = target: T1, Nuclear factor erythroid 2-related factor 2 (Mus musculus); test: Activation of Nrf2 in LPS-stimulated mouse RAW264.7 cells assessed as induction of HO-1 mRNA expression at 5 to 40 uM pre-treated for 6 hrs prior to LPS-challenge measured after 12 hrs; type: cell-based; in short: as §6
[23] = target: Transcription factor p65 (Mus musculus) (UniProt Q04207); test: Inhibition of LPS-stimulated DNA binding activity of NF-kappaB p65 in mouse RAW264.7 cells assessed as at 20 and 40 uM pre-treated for 6 hrs prior to LPS-challenge measured after 30 mins by ELISA method; type: cell-based; in short: as §5
[24] = test system: RAW264.7; test: Reduction in TNF-alpha production in LPS-stimulated mouse RAW264.7 cells at 20 and 40 uM pre-treated for 6 hrs prior to LPS-challenge measured after 24 hrs; type: functional, cell-based; in short: as §4

## Cc1nc(Cc2ccc(N(C)C=O)cc2)c(C)nc1Cc1ccc(N(C)C=O)cc1
[1]
  Activity: inactive
[2]
  Activity: inactive
[3]
  Activity: Dose-dependent effect
[4]
  Activity: Active
[5]
  Activity: inactive
[6]
  Activity: inactive
[7]
  Activity: Dose-dependent effect
[8]
  Activity: Dose-dependent effect
[9]
  Activity: Dose-dependent effect
[10]
  inhibition: Active
[11]
  Activity: Active
[12]
  Activity: Dose-dependent effect
[13]
  Activity: Dose-dependent effect
[14]
  Activity: Active
[15]
  inhibition: Active
[16]
  Activity: Dose-dependent effect
[17]
  Activity: inactive
[18]
  Activity: inactive
[19]
  Activity: Dose-dependent effect
[20]
  Activity: inactive
[21]
  Activity: Dose-dependent effect
[22]
  Activity: Active
[23]
  inhibition: Active
[24]
  Activity: Dose-dependent effect
